Experimental data taken from the RNAGym collection of RNA variant scans (doi:10.1126/science.aae0568).
This sample holds only a part of the variants without activity.

B1: tRNA (parent)
chain: GUUCCGUUGGCGUAAUGGUAACGCGUCUCCCUCCUAAGGAGAAGACUGCGGGUUCGAGUCCCGUACGGAACG

Variants of: B1
Test: yeast fitness relative to wild type (ratio to wild type); higher = fitter; tRNA-Arg(CCU), competitive growth, 37 C, YPD
Summary of the method: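 Changes in genotype frequencies gave Darwinian fitness relative to wild type. Frequencies were read by 100-nucleotide paired-end sequencing of gene amplicons before and after pooled Saccharomyces cerevisiae strains, carrying tRNA-Arg(CCU) gene variants at the native locus, were competed in YPD at 37°C for 24 hours in six replicates. A genotype was kept only with ≥ 100 starting reads, and estimates < 0.5 were set to 0.5.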

A21C C22G A70C and A20U U28G C30U U32G C34G cannot be ordered by yeast fitness: at most 0.5 for the first, at most 0.5 for the second.

Going from A20U C34G to A20U C34A, the yeast fitness rises from 0.68 to 0.7.

First: A20U C34U
Second: A21G A37C A57C
The yeast fitness of the first is higher: 0.652 for the first, at most 0.5 for the second.

First: A20U C31G A69C
Second: A20U G67C
The yeast fitness of the first is lower: at most 0.5 for the first, 0.732 for the second.

Compared with A20U G67A, A20U G38C G50C A65C is lower in yeast fitness: 0.657 for the first, at most 0.5 for the second.

A20U C34U G41A and A21G A40G A42C U53A U54C cannot be ordered by yeast fitness: at most 0.5 for the first, at most 0.5 for the second.

A21C G58C C66U and A20U G41C C46U C66A cannot be ordered by yeast fitness: at most 0.5 for the first, at most 0.5 for the second.

A20U C33A G41C and A20U C22G A40G C66U cannot be ordered by yeast fitness: at most 0.5 for the first, at most 0.5 for the second.

First: A20U G23A C66U
Second: A21C C22G
The yeast fitness of the first is lower: 0.55 for the first, 0.564 for the second.

A21C C22U and A21C C29A G52C G68A are the same in yeast fitness: 0.664 for the first, 0.664 for the second.

A21G A37U C66U and A21G A36G G38C C49U cannot be ordered by yeast fitness: at most 0.5 for the first, at most 0.5 for the second.

Going from A20U C66U A70U to A21C C24U A37C G39A C49G A69C, the yeast fitness falls from 0.646 to at most 0.5.

First: A20U C34G A36C C55U
Second: A20U U32A C66U
The yeast fitness of the first is lower: 0.528 for the first, 0.554 for the second.

Compared with A21C C27G U28A C29U C34U, A21C A40G is higher in yeast fitness: 0.525 for the first, 0.818 for the second.

Going from A21C A40U to A20U A43C U54C, the yeast fitness falls from 0.807 to at most 0.5.

Compared with A20U G25C U35C C60G, A20U U28C A40U C62G is higher in yeast fitness: at most 0.5 for the first, 0.533 for the second.

Compared with A21C C27U C61G, A20U G67A A70G is higher in yeast fitness: 0.534 for the first, 0.882 for the second.

Compared with A21C C61G, A20U G52A is higher in yeast fitness: 0.585 for the first, 0.759 for the second.

A21C A45C C49U C55G G56C and A20U G38C G68U cannot be ordered by yeast fitness: at most 0.5 for the first, at most 0.5 for the second.

A21G A40G A42U U59G and A21C C24U U32A G41A C62G cannot be ordered by yeast fitness: at most 0.5 for the first, at most 0.5 for the second.

First: A21C G25A C30A A37U C66A
Second: A21C A45C
The yeast fitness of the first is lower: at most 0.5 for the first, 0.73 for the second.

First: A21C C22A C60U
Second: A20U G44C C60A
The yeast fitness of the first is lower: at most 0.5 for the first, 0.617 for the second.

Going from A20U C22G A40G to A21C G68A, the yeast fitness rises from 0.745 to 0.799.

Compared with A21C G68U, A21C C62G is lower in yeast fitness: 0.789 for the first, 0.723 for the second.

First: A21C C62A
Second: A21C C62U
The yeast fitness of the first is lower: 0.788 for the first, 0.798 for the second.

Going from A20U C24U A42C C62G to A20U C46U C55G, the yeast fitness falls from 0.735 to 0.539.

First: A21C C29U C31G A43U A65U
Second: A20U C31A C33G G56A
The yeast fitness of the first is higher: 0.593 for the first, at most 0.5 for the second.

Compared with A20U C60G, A21C C31A is higher in yeast fitness: 0.691 for the first, 0.725 for the second.

Going from A21C C31U to A20U C34U G58C, the yeast fitness falls from 0.733 to at most 0.5.

Compared with A21C U28C A45G, A20U U28C C30U A43G is lower in yeast fitness: 0.603 for the first, at most 0.5 for the second.

First: A21C A43G C60G A65G
Second: A20U U47G
The yeast fitness of the first is lower: at most 0.5 for the first, 0.611 for the second.

Compared with A20U A43G A70U, A20U C27G C30G A36C A70U is lower in yeast fitness: 0.661 for the first, at most 0.5 for the second.

Compared with A20U U26C, A20U C31A G41A is lower in yeast fitness: 0.89 for the first, at most 0.5 for the second.

Compared with A21C U47C A65C, A20U U47A U53C is higher in yeast fitness: at most 0.5 for the first, 0.532 for the second.

First: A21C C29U A57C
Second: A21C A36C U47A C62G
The yeast fitness of the first is higher: 0.558 for the first, at most 0.5 for the second.

A21C G25C U26G C62A and A21C A45G G63C C66U cannot be ordered by yeast fitness: at most 0.5 for the first, at most 0.5 for the second.

Going from A20U C22G A40G A70U to A20U A45U, the yeast fitness rises from at most 0.5 to 0.777.

A21C C33G G39A and A20U U35A C46G C49U cannot be ordered by yeast fitness: at most 0.5 for the first, at most 0.5 for the second.

First: A20U C27U C61G
Second: A21C C34A A37G
The yeast fitness of the first is higher: 0.647 for the first, 0.513 for the second.

First: A20U U54A
Second: A20U G25C A37G C60G C61G
The yeast fitness of the first is higher: 0.699 for the first, 0.561 for the second.

First: A20U C62G
Second: A21G A36G A40C A42C
The yeast fitness of the first is higher: 0.682 for the first, at most 0.5 for the second.

Going from A21C U32C C34A to A21G A42C A43U G56C C66U, the yeast fitness rises from at most 0.5 to 0.598.
